Measurements published in ChEMBL document CHEMBL4011624, “The 1,2,4-Triazolo[4,3-a]pyrazin-3-one as a Versatile Scaffold for the Design of Potent Adenosine Human Receptor Antagonists. Structural Investigations to Target the A2A Receptor Subtype” (J Med Chem, 2017).
The source made the active and inactive calls. The calls are words filed in the database; no cut-off is given here.

Tests used:
Adenosine receptor A3 = target: T1, Adenosine receptor A3 (Homo sapiens, UniProt P0DMS8); assay: Displacement of [3H]HEMADO from human adenosine receptor A3 expressed in CHO cell membranes after 3 hrs by microbeta scintillation counting method
T1 sequence (P0DMS8 whole entry): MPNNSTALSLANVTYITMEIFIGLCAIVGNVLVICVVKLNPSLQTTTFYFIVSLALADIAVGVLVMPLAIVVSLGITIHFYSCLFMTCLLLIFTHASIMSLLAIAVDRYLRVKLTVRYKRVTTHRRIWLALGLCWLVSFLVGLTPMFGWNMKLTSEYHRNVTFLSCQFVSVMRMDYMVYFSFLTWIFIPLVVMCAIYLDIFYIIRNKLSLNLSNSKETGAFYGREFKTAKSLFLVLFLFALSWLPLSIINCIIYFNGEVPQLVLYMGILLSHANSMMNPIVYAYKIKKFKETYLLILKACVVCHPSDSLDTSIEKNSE

Adenosine receptor A1 = target: T2, Adenosine receptor A1 (Homo sapiens, UniProt P30542); assay: Displacement of [3H]CCPA from human adenosine receptor A1 expressed in CHO cell membranes after 3 hrs by microbeta scintillation counting method
T2 sequence (P30542 whole entry): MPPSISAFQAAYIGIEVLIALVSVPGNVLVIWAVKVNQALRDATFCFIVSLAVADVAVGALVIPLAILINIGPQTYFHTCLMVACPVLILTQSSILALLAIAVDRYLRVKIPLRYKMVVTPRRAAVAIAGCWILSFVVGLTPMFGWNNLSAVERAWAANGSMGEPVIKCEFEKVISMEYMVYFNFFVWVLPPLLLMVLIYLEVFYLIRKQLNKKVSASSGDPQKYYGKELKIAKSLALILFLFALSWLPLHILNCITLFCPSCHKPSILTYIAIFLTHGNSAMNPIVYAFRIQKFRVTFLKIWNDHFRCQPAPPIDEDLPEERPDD

Adenosine receptor A2b = target: T3, Adenosine receptor A2b (Homo sapiens, UniProt P29275); assay: Antagonist activity at human adenosine receptor A2B expressed in CHO cell membranes assessed as inhibition of NECA-induced increase of cAMP accumulation preincubated for 10 mins followed by NECA addition measured after 10 mins by GloSensor cAMP assay; type: functional, cell-based
T3 sequence (P29275 whole entry): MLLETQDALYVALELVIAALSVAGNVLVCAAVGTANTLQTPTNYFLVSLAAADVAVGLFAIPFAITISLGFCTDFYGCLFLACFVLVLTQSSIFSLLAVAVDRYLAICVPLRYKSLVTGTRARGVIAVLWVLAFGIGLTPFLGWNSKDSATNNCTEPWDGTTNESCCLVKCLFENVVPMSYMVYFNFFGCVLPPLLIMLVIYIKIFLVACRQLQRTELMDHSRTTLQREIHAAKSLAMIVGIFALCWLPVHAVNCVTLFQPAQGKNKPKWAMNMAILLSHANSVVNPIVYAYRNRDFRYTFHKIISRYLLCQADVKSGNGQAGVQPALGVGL
In short: (§1)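 Receptors stably transfected in CHO cells. Antagonism read as inhibition of the NECA-stimulated rise in cAMP levels. IC50 values were derived from dose-response curves.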

Adenosine receptor A2a [1] = target: T4, Adenosine receptor A2a (Homo sapiens, UniProt P29274); assay: Displacement of [3H]NECA from human adenosine receptor A2A expressed in CHO cell membranes after 3 hrs by microbeta scintillation counting method
Adenosine receptor A2a [2] = target: T4, Adenosine receptor A2a; assay: Antagonist activity at human adenosine receptor A2A expressed in CHO cell membranes assessed as inhibition of NECA-induced increase of cAMP accumulation preincubated for 10 mins followed by NECA addition measured after 10 mins by GloSensor cAMP assay; type: functional, cell-based; in short: as §1
SH-SY5Y [3] = assay: Cytotoxicity against human SH-SY5Y cells assessed as increase in cell viability at 0.5 to 30 nM after 24 hrs by Celltiter-Glo luminescent assay; type: cell-based; details: 0.03 µM
SH-SY5Y [4] = assay: Neuroprotective activity against MPP+-induced toxicity in human SH-SY5Y cells assessed as increase in cell viability at 15 nM pretreated for 1 hr followed by MPP+ addition measured after 24 hrs by Celltiter-Glo luminescent assay; type: functional, cell-based
In short: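 SH-SY5Y human neuroblastoma cells were exposed to MPP+ at 1.5 mM for 24 h, with test agent present, and cell viability was then measured. The MPP+ level was chosen from a pilot range of 50 μM to 3 mM over 24 h.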

SH-SY5Y [5] = assay: Neuroprotective activity against MPP+-induced toxicity in human SH-SY5Y cells assessed as increase in cell viability at 15 nM pretreated for 1 hr followed by MPP+ addition measured after 24 hrs in the presence of human adenosine receptor A2A agonist CGS21680 by Celltiter-Glo luminescent assay; type: functional, cell-based
In short: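 SH-SY5Y cells were given MPP+ (1.5 mM, 24 h) plus test agent at 15 nM, together with the A2A agonist CGS21680 at 10 to 100 nM, and cell viability was then measured.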

T4 sequence (P29274 whole entry): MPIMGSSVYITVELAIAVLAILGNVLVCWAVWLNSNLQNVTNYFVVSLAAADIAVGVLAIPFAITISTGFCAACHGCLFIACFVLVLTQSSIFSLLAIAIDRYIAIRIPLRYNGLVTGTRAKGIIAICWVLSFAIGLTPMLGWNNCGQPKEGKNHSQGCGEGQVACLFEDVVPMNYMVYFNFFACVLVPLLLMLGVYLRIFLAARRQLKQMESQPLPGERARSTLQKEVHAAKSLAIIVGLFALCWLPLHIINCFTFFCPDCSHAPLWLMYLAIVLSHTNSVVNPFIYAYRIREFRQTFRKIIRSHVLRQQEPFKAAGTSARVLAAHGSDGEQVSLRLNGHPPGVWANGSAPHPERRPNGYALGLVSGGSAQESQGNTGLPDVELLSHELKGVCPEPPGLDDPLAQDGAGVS

Row | SMILES | Ki (Adenosine receptor A3) [nM] | Ki (Adenosine receptor A1) [nM] | IC50 (Adenosine receptor A2b) [nM] | Ki (Adenosine receptor A2a [1]) [nM] | IC50 (Adenosine receptor A2a [2]) [nM] | Activity (SH-SY5Y [3]) | Activity (SH-SY5Y [4]) | Activity (SH-SY5Y [5])
1 | Cc1ccc(-c2cn3c(=O)n(-c4ccccc4)nc3c(=O)[nH]2)cc1 | > 30000 | > 30000 | > 30000 | > 30000 |  |  |  | 
2 | O=c1[nH]c(-c2ccc(O)cc2)cn2c(=O)n(-c3ccccc3)nc12 | 207 | 616 | > 30000 | > 30000 |  |  |  | 
3 | O=c1[nH]c(-c2ccccc2)cn2c(=O)n(-c3ccc(O)cc3)nc12 | 0.37 | 129 | > 30000 | 387 |  |  |  | 
4 | Nc1nc(-c2cccc(OCc3ccccc3)c2)cn2c(=O)n(-c3ccccc3)nc12 | > 30000 | > 30000 | > 30000 | > 30000 |  |  |  | 
5 | O=c1[nH]c(-c2ccccc2)cn2c(=O)n(-c3ccccc3O)nc12 | 21600 | 1480 | > 30000 | > 30000 |  |  |  | 
6 | Nc1nc(-c2ccc(OCC3CC3)cc2)cn2c(=O)n(-c3ccccc3)nc12 | > 30000 | > 30000 | > 30000 | > 30000 |  |  |  | 
7 | Nc1nc(-c2ccccc2)cn2c(=O)n(-c3ccc([N+](=O)[O-])cc3)nc12 | > 30000 | 8.1 | > 30000 | 402 |  |  |  | 
8 | Cc1cn2c(=O)n(-c3ccc(O)cc3)nc2c(=O)[nH]1 | 229 | 5740 | > 30000 |  |  |  |  | 
9 | Cc1cn2c(=O)n(-c3ccccc3)nc2c(=O)[nH]1 | 60 | > 30000 | > 30000 | > 30000 |  |  |  | 
10 | COc1ccc(-c2cn3c(=O)n(-c4ccccc4)nc3c(N)n2)cc1 | > 30000 | > 30000 | > 30000 | 7.2 | 180 | Non-Toxic | Active | inactive
11 | Nc1nc(-c2ccc(OCC3CCC3)cc2)cn2c(=O)n(-c3ccccc3)nc12 | > 30000 | > 30000 | > 30000 | > 30000 |  |  |  | 
12 | Nc1ccc(-n2nc3c(=O)[nH]c(-c4ccccc4)cn3c2=O)cc1 | 63 | 247 | > 30000 | 415 |  |  |  | 
13 | C#CCOc1cccc(-c2cn3c(=O)n(-c4ccccc4)nc3c(N)n2)c1 | 67 | 45 | > 30000 | 5.1 |  |  |  | 
14 | O=c1[nH]c(-c2cccc(O)c2)cn2c(=O)n(-c3ccccc3)nc12 | 1050 | 698 | > 30000 | 4070 |  |  |  | 
15 | COc1ccccc1-n1nc2c(N)nc(-c3ccccc3)cn2c1=O | 392 | 247 | > 30000 | 309 |  |  |  | 
16 | CC(C)Oc1ccc(-c2cn3c(=O)n(-c4ccccc4)nc3c(N)n2)cc1 | > 30000 | > 30000 | > 30000 | 7.4 |  |  |  | 
17 | COc1ccc(-n2nc3c(=O)[nH]c(C)cn3c2=O)cc1 | 50 | > 30000 | > 30000 | > 30000 |  |  |  | 
18 | COc1ccccc1-n1nc2c(=O)[nH]c(-c3ccccc3)cn2c1=O | 5200 | 2140 | > 30000 | > 30000 |  |  |  | 
19 | Nc1nc(-c2ccccc2)cn2c(=O)n(-c3ccc(O)cc3)nc12 | 429 | 18 | > 30000 | 138 |  |  |  | 

Row | SMILES | Ki (Adenosine receptor A3) [nM] | Ki (Adenosine receptor A1) [nM] | IC50 (Adenosine receptor A2b) [nM] | Ki (Adenosine receptor A2a [1]) [nM] | IC50 (Adenosine receptor A2a [2]) [nM] | Activity (SH-SY5Y [3]) | Activity (SH-SY5Y [4]) | Activity (SH-SY5Y [5])
20 | COc1ccc(-c2cn3c(=O)n(-c4ccccc4)nc3c(=O)[nH]2)cc1 | > 30000 | > 30000 | > 30000 | > 30000 |  |  |  | 
21 | Nc1nc(-c2ccccc2)cn2c(=O)n(-c3ccccc3O)nc12 | 1560 |  | > 30000 | 47 |  |  |  | 
22 | Nc1nc(-c2ccc(O)cc2)cn2c(=O)n(-c3ccccc3)nc12 | 53 | 45 | > 30000 | 45 |  |  |  | 
23 | C#CCOc1ccc(-c2cn3c(=O)n(-c4ccccc4)nc3c(N)n2)cc1 | > 30000 | > 30000 | > 30000 | 10.6 |  |  |  | 
24 | COc1cccc(-c2cn3c(=O)n(-c4ccccc4)nc3c(=O)[nH]2)c1 | > 30000 | > 30000 | > 30000 | > 30000 |  |  |  | 
25 | Cc1cn2c(=O)n(-c3ccc(O)cc3)nc2c(N)n1 | 5160 | 1000 | > 30000 | 1320 |  |  |  | 
26 | Nc1nc(-c2ccccc2)cn2c(=O)n(-c3ccccc3)nc12 | 11 | 13 | > 30000 | 10 |  |  |  | 
27 | COc1cccc(-c2cn3c(=O)n(-c4ccccc4)nc3c(N)n2)c1 | 42 | 44 | > 30000 | 6.8 |  |  |  | 
28 | Nc1nc(-c2cccc(O)c2)cn2c(=O)n(-c3ccccc3)nc12 | 134 | 14 | > 30000 | 3.5 |  |  |  | 
29 | COc1ccc(-n2nc3c(=O)[nH]c(-c4ccccc4)cn3c2=O)cc1 | 214 | > 30000 | > 30000 | > 30000 |  |  |  | 
30 | CCOc1ccc(-c2cn3c(=O)n(-c4ccccc4)nc3c(N)n2)cc1 | > 30000 | > 30000 | > 30000 | 2.9 | 98 |  |  | 
31 | Cc1ccc(-c2cn3c(=O)n(-c4ccccc4)nc3c(N)n2)cc1 | > 30000 | > 30000 | > 30000 | > 30000 |  |  |  | 
32 | COc1ccc(-n2nc3c(N)nc(C)cn3c2=O)cc1 | 255 | 1740 | > 30000 | 1040 |  |  |  | 
33 | CCCOc1ccc(-c2cn3c(=O)n(-c4ccccc4)nc3c(N)n2)cc1 | > 30000 | > 30000 | > 30000 |  |  |  |  | 
34 | O=c1[nH]c(-c2ccccc2)cn2c(=O)n(-c3ccccc3)nc12 | 96 | > 30000 | > 30000 | > 30000 |  |  |  | 
35 | COc1ccc(-n2nc3c(N)nc(-c4ccccc4)cn3c2=O)cc1 | 117 | 20 | > 30000 | 78 |  |  |  | 
36 | Nc1nc(-c2ccc(OCc3ccccc3)cc2)cn2c(=O)n(-c3ccccc3)nc12 | > 30000 | 3700 | > 30000 | 708 |  |  |  | 
37 | Cc1cn2c(=O)n(-c3ccccc3)nc2c(N)n1 | 4370 | 67 | > 30000 | 485 |  |  |  | 
38 | Nc1ccc(-n2nc3c(N)nc(-c4ccccc4)cn3c2=O)cc1 | 650 | 8.9 | > 30000 | 3480 |  |  |  | 
